Screening results (PubChem BioAssay)
HSF1 inhib – HSF1 inhibitors in luciferase reporter cells, primary screen, cell-based, NIH3T3, luminescence | NIH3T3-HGL HSE-luciferase, MG132-induced, luminescence 8 h; stronger effect = lower value | 300,000 compounds, 0.77% hits | activity change, negative = inhibition, % at 7.5 µM (by protocol);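 active means more than half of replicate wells show activity change below -50%, luminescence cut by over half; inconclusive means some wells, but at most half, below -50%; inactive means no replicate well below -50%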;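 further: luciferase reports HSF-1 transcriptional activity via heat shock element; 0% = median of DMSO wells and -100% = zero luminescence signal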
T cruzi inh – inhibitors of intracellular T. cruzi growth, primary screen, luminescence, NIH3T3 host cells; T. cruzi beta-gal in NIH3T3, 90 h; inhibition, % (concentration not given with the values); 300,000 compounds, 1.4% hits;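 active means mean inhibition across valid replicates above about 55%, limit read from the data; inconclusive means mean below that limit but half or more replicates reach it; inactive means mean below it, under half of replicates reach it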;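 further: signal also drops with host cell toxicity which is not excluded here; 0% = plate median of DMSO wells and 100% = zero luminescence signal; higher percent means less beta-gal luminescence so fewer parasites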
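Incubation – ≥90 h infection period, 3 h prior cell attachment · System – NIH/3T3 fibroblasts plus reporter T. cruzi · Doses – compound pinned at 50 nL/well, DMSO · Read-out basis – percent inhibition of parasite-derived β-gal signal · Signal – luminescent β-galactosidase signal after 60 min lysis · Also added – 5000 T. cruzi trypomastigotes/well · Medium – Low-serum DMEM with 2% FBS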
Calb FLC – C. albicans growth inhibition with fluconazole, primary screen, CaCi-2 strain, Alamar Blue fluorescence; C. albicans CaCi-2 + fluconazole, 48 h; growth inhibition, % (concentration not given with the values); 300,000 compounds, 0.57% hits;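 active means growth inhibition above about 58% in most replicates, limit read from the data, passing the limit was not always enough; inconclusive means exactly half the replicates above a set limit; inactive means most replicates below a set limit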;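 further: all wells also contain fluconazole at 8 µg/ml as a sub-toxic cotreatment; 0% = median of DMSO wells and 100% = median of geldanamycin control wells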
HSF1 activator – HSF-1 activators, primary screen, NIH3T3-HGL cells, MG132 stress, luminescence, single point. NIH3T3-HGL HSF-1 luciferase reporter, 8 h; 100% = twice DMSO control signal. activation, % at 9 µM. 300,000 compounds, 1.7% hits. AID 504408, 2011;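 active means mean replicate activation of at least 50% with a set share of replicates each reaching 50%; inconclusive means only one of those two conditions met; inactive means mean below 50% and too few replicates reaching it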;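 further: 0% = median of the neutral control wells and 100% = twice that signal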
HIF act – HIF pathway transcriptional activators, primary screen, cell-based, U2OS HRE-luciferase, luminescence; U2OS HRE-luciferase reporter; normalized: DMSO 0%, desferrioxamine 100%; activation, % at 7.5 µM (by protocol); 300,000 compounds, 0.32% hits; AID 1910, 2009;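 active means mean activation of at least 10% of the iron chelator positive control signal, with at least half of replicates also reaching 10%; inconclusive means mean and replicate majority disagree about reaching 10%; inactive means mean and most replicates under 10%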
Active calls of the source: *; ? = inconclusive; . = no result shown. Compounds with a hit are over-represented: about 4.4% of the library has one in this group of screens.

SMILES	HSF1 inhib	T cruzi inh	Calb FLC	HSF1 activator	HIF act
CCN(CC)c1ccc(/C=N/NC(=O)OC)c(O)c1	.	.	1	.	.
Cc1cc(F)ccc1NC(=O)c1cccnc1	-7	-7	-5	0	-1
Oc1ccc2n[nH]nc2c1	-2	-11	1	3	0
CCn1cnc2cc(NCc3ccc(N(C)C)cc3)ccc21	-25	31	-3	-44	1
Cc1nc([N+](=O)[O-])c(Br)n1Cc1ccccc1	49	-10	-6	77*	1
Cc1ccnc(N2CCCC(C(=O)NCc3cccs3)C2)n1 (stereo not given)	-66*	-5	-4	-72	0
COc1ccc(NC(=O)Nc2ccc(Cc3ccncc3)cc2)cc1OC	-5	-22	1	4	0
O=C1C=C(Nc2ccccc2)C(=O)c2ccccc21	61	3	-2	96*	1
CCOC(=O)N1CCN(S(=O)(=O)c2cc(OCC)ccc2OCC)CC1	2	1	2	-17	3
Cc1cccc(NC(=S)N2CCn3cccc3C2c2cccnc2)c1 (stereo not given)	4	12	6	-4	1
COc1ccc(NC(=O)N2CCCCC2c2cccnc2)cc1 (stereo not given)	-12	66*	-15	-20	1
Cc1ccc(NC2=C/C(=N/S(=O)(=O)c3cccs3)c3ccccc3C2=O)cc1	-94*	46	28	-94	-5
Cc1ccc(C(=O)O/N=C(\N)c2ccccn2)c(Cl)c1	-84*	-19	-4	-87	-6
O=C(NC1CCCCCC1)c1cc2ccccc2oc1=O	-16	-9	-2	-34	4
COc1cc(C=O)ccc1OCc1ccccc1Br	11	-24	-2	20	1
COCc1cc(=O)[nH]c(SCCS(=O)(=O)c2ccc(Cl)cc2Cl)n1	88	-5	-14	78*	0
CCOc1ccc(N2CC(C(=O)OCC(=O)NCc3ccccc3)CC2=O)cc1 (stereo not given)	-4	6	0	-1	0
CN(Cc1nc(-c2ccccc2)no1)C(=O)c1ccc2c(c1)OCO2	-59*	-5	-1	-62	0
c1ccc(-n2nnnc2Oc2ccc(-c3nnco3)cc2)cc1	-70*	-11	-1	-75	0
CC(/C=C1\SC(=O)N(CCCC(=O)O)C1=O)=C\c1ccccc1	-73*	3	5	-78	-7
COCCNC(=O)CN(Cc1ccccc1)S(=O)(=O)c1ccc2nc(C)sc2c1	-4	-9	1	3	0
CCN(CC)S(=O)(=O)c1cccc(C(=O)N/N=C(\C)c2ccc(O)cc2O)c1	6	64*	-12	0	13*
Cc1ccc(/C=C/c2ccc(N(C)C)cc2)[n+](C)c1	-7	61*	82*	-6	5
CCOC(=O)C1CCN(C(=O)COc2cc(C)c(Br)cc2C)CC1	-63*	-4	-11	-71	0
O=C(c1ccc(COc2ccc(Cl)cc2)cc1)N1CCCCC1	29	26	-8	54*	1
SMILES	HSF1 inhib	T cruzi inh	Calb FLC	HSF1 activator	HIF act
COc1ccc(N(C(=O)CCl)C(C(=O)NCCc2ccccc2)c2cccs2)cc1 (stereo not given)	-93*	12	4	-94	1
Cc1ccc(S(=O)(=O)N/N=C/c2ccc3nccnc3c2)cc1	2	-5	0	21	0
COc1cccc(-c2nnc(SCc3nc4ccccc4s3)n2C)c1	23	18	5	64*	2
CCN(CC)C(=O)CSc1ncnc2sc(C)c(C)c12	8	0	-1	52*	-1
Cc1cc(F)c(F)c(C(=O)N2CCN(C)CC2)c1Cl	-11	-2	-7	-9	-3
COc1ccc(NC(=O)CSc2nnc(-c3cccc(O)c3)o2)cc1	-9	-9	-4	-6	3
COc1ccc(-c2nc(CS(=O)CC(=O)NCCCN3CCCC(C)C3)c(C)o2)cc1OC (stereo not given)	16	-8	0	20	3
CCN(C(=O)COC(=O)/C=C/c1ccccc1)C1CCCCC1	?	6	2	-13	0
Cc1cc(=O)oc2cc(NC(=O)c3ccccc3Cl)ccc12	21	-1	13	63*	3
N=C1SCC(=O)N1c1nc(-c2ccccc2)cs1	9	-25	4	31	1
CCn1nc(C)cc1-c1nnc(Sc2ncc([N+](=O)[O-])s2)n1C	80	61*	0	122*	1
CCCCn1c(CCCNC(=O)c2ccco2)nc2ccccc21	-3	-6	6	-4	0
CC(C)C1NCCc2c1sc1ccccc21 (stereo not given)	0	9	-4	14	0
CC(C)Nc1nnc(SC(C)C(=O)Nc2ccc(Cl)cn2)s1 (stereo not given)	5	-5	1	29	-1
CC1Cc2cc(S(=O)(=O)N3CCCC(C(=O)N4CCCCC4)C3)ccc2N1C(=O)C1CC1 (stereo not given)	2	-8	-1	0	0
CN(CC(=O)Nc1ccccc1Cl)C(=O)COC(=O)C1=COCCO1	2	-4	3	8	0
COc1ccc(-c2cn(-c3ccccc3)nc2CO)cc1	-89*	-8	-5	-91	2
C=CCn1c(SCC(=O)NC2CCCC2)nc2scc(-c3ccco3)c2c1=O	13	21	0	61*	0
Cc1nc2nc(-c3cccs3)[nH]c2cc1Br	29	-7	-10	63*	5
Cc1ccc(SCc2ccc(C(=O)N3CCCC3)cc2)cc1	37	2	-19	58*	3
Cc1cc(OCc2cc(C(=O)N(C)C3CCOC3)no2)cc(C)c1Cl (stereo not given)	48	3	-25	64*	6
O=C(Nc1cc(Cl)ccc1-n1cncn1)c1cccs1	-6	-6	2	0	0
